Data on one compound can be found in ChEMBL document CHEMBL1944523, “Benzimidazolones: a new class of selective peroxisome proliferator-activated receptor γ (PPARγ) modulators” (J Med Chem, 2011).

Data set [1] in a line: Drug uptake in db/db C57BLKS/J-m +/+ Leprdb mouse at 10 mg/kg, po qd for 10 days measured in day 11 by LC-MS/MS analysis. Also noted: dose 10 mg/kg, route oral. It counts as ADME, organism-based. The note with it: in vivo. The method, boiled down:
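Male db/db (C57BLKS/J-m +/+Leprdb) mice aged 12−13 weeks, seven per group, gavaged once daily with compound in 0.25% methylcellulose vehicle. Total compound exposure measured at study end: plasma acidified with 0.5 M formate buffer pH 3.0, protein precipitated with acetonitrile, quantified by LC−MS−MS against calibration curves in control plasma.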

Data set [2] relates to Rattus norvegicus. In words: Antidiabetic activity in obese insulin resistant Zucker fa/fa rat assessed as decrease in triglyceride level in plasma at 0.1 to 100 mg/kg qd for 7 days. The data set is classed as functional, organism-based. The method, boiled down:
(§1)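 Obese insulin-resistant Zucker fa/fa rats (n = 8) dosed daily for 7 days with vehicle or compound. Tail-nick blood taken 1 day before dosing and 1 day after the seventh dose; plasma insulin by rat insulin RIA, free fatty acids and triglyceride by enzymatic kits per manufacturer instructions.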

For data set [3], the target named is T1, Peroxisome proliferator-activated receptor alpha (Homo sapiens, UniProt Q07869).
T1 sequence (Q07869 whole entry): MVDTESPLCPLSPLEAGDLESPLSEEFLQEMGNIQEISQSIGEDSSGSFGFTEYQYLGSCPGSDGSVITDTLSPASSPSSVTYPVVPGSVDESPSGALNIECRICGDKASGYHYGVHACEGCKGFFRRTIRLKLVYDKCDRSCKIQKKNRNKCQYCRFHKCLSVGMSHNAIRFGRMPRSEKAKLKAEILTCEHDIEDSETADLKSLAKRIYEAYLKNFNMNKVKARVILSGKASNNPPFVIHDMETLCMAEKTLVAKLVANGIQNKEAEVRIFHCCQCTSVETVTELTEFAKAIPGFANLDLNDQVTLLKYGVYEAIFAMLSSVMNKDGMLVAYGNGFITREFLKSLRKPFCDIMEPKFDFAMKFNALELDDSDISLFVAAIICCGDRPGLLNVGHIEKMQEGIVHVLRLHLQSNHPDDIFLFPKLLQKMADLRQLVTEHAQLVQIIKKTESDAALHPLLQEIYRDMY
In words: Binding affinity to human PPARalpha expressed in COS-1 by scintillation proximity assay. The method, boiled down:
(§2)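 Scintillation proximity binding assay on PPAR receptors giving IC50; mean of three determinations.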

Another data set relates to COS-1. Kind of data set: Binding affinity to human PPARgamma LBD Y473A mutant expressed in COS1 cells co-expressing GAL4 by scintillation proximity assay. It counts as cell-based. For orientation: In a scintillation proximity assay essentially only radioactivity close to the scintillant gives light.
Data set [4] concerns Mus musculus. Kind of data set: Antidiabetic activity in db/db C57BLKS/J-m +/+ Leprdb mouse assessed as reduction of glucose level at 30 mg/kg, po qd for 10 days measured on 11 relative to control. Also noted: scale not given: the % may be the effect or the level left. It counts as functional. The method, boiled down:
(§3)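 Male db/db (C57BLKS/J-m +/+Leprdb) mice, 12−13 weeks old, seven per group, chow and water freely available; once-daily oral gavage in 0.25% methylcellulose vehicle for 11 days. Tail blood drawn just before next dose on days 0, 4, 7 and 11 for plasma glucose. Value is percent correction versus vehicle control; mean of n = 7; rosiglitazone 10 mpk positive control.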

Data set [5] addresses T2, Nuclear receptor subfamily 1 group I member 2 (Homo sapiens, UniProt O75469).
T2 sequence (O75469 whole entry): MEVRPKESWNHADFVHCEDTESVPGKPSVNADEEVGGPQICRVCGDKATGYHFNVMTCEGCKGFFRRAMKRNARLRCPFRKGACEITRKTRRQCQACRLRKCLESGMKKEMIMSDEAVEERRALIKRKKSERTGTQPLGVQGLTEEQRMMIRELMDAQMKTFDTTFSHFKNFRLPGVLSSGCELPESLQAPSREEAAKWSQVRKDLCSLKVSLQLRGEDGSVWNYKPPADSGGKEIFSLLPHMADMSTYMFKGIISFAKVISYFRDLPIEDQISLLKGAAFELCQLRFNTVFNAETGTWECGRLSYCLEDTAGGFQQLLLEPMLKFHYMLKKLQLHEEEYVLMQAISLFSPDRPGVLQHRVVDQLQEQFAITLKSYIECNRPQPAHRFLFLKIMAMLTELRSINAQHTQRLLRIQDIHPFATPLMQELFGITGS
Kind of data set: Induction of PXR up to 10 uM.

In data set [6] the test system is Rattus norvegicus. In words: Toxicity in obese insulin resistant Zucker fa/fa rat assessed as increase in plasma volume at >= 10 mg/kg. The settings on record: in vivo, 100 mg/kg.
In data set [7] the test system is Mus musculus. In words: Toxicity in db/db C57BLKS/J-m +/+ Leprdb mouse assessed as increase in water content of epididymal fat pad at 10 to 30 mg/kg, po qd for 10 days measured on day 11 by vaccum drying method. Also noted: dose 10-30 mg/kg, route oral. It counts as organism-based. The settings on record: in vivo, 240 h. The procedure, abridged: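 Male db/db mice, seven per group, gavaged daily in 0.25% methylcellulose; after day 11 dosing epididymal fat pads excised, weighed, vacuum centrifugal-dried over 24 h, reweighed to give water content; mean of seven determinations.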

Data set [8] concerns the target T3, Peroxisome proliferator-activated receptor delta (Homo sapiens, UniProt Q03181).
T3 sequence (Q03181 whole entry): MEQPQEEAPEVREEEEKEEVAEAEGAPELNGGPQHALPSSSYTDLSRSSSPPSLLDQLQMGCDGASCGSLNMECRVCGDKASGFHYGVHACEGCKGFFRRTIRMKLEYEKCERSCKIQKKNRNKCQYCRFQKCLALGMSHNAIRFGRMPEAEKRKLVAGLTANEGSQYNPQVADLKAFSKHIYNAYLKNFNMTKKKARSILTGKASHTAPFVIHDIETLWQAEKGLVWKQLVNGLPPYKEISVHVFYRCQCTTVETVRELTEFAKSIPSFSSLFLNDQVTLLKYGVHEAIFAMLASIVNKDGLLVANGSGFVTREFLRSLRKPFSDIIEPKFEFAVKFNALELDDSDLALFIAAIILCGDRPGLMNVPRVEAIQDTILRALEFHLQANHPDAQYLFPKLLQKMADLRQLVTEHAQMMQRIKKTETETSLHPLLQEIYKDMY
Kind of data set: Binding affinity to PPARdelta by scintillation proximity assay. The procedure, abridged:
as §2

For data set [9], the system named is Rattus norvegicus. In words: Antidiabetic activity in obese insulin resistant Zucker fa/fa rat assessed as decrease in free fatty acids level in plasma at 0.1 to 100 mg/kg qd for 7 days. The data set is classed as functional, organism-based. The method, boiled down: as §1
For data set [10], the system named is Rattus norvegicus. In words: Plasma clearance in rat at 0.5 mg/kg, iv and 2 mg/kg, po by LC-MS/MS analysis. The data set is classed as ADME, organism-based. The note with it: in vivo. The method, boiled down:
(§4)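 Rat pharmacokinetics: 2 mpk oral in 5% methylcellulose, 0.5 mpk iv in ethanol/PEG400/water (1/4/5). Blood sampled at set intervals; plasma acidified with 0.5 M formate buffer pH 3.0, acetonitrile-precipitated, quantified by LC−MS−MS against spiked control-plasma calibration curves.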

Data set [11] can be described thus: Half life in rat at 0.5 mg/kg, iv and 2 mg/kg, po by LC-MS/MS analysis. It counts as ADME, organism-based. The settings on record: in vivo. The method, boiled down: as §4
For a further data set, the target named is Cytochrome P450 2D6 (Homo sapiens, UniProt P10635). In words: Inhibition of CYP2D6. The data set is classed as ADME.
In data set [12] the test system is Mus musculus. In words: Antidiabetic activity in db/db C57BLKS/J-m +/+ Leprdb mouse assessed as reduction of glucose level at 20 mg/kg, po qd for 10 days measured on 11 relative to control. It counts as functional. Also noted: scale not given: the % may be the effect or the level left. The method, boiled down: as §3

Activity calls are given as the source filed them. The rule behind the calls is not given here.

As a reminder, the AUC is concentration integrated over time. One may read the IC50 as the midpoint of a concentration-inhibition curve. A word on the half-life: it is the time in which the quantity being followed falls by half.

Sequence of Cytochrome P450 2D6 (P10635 whole entry): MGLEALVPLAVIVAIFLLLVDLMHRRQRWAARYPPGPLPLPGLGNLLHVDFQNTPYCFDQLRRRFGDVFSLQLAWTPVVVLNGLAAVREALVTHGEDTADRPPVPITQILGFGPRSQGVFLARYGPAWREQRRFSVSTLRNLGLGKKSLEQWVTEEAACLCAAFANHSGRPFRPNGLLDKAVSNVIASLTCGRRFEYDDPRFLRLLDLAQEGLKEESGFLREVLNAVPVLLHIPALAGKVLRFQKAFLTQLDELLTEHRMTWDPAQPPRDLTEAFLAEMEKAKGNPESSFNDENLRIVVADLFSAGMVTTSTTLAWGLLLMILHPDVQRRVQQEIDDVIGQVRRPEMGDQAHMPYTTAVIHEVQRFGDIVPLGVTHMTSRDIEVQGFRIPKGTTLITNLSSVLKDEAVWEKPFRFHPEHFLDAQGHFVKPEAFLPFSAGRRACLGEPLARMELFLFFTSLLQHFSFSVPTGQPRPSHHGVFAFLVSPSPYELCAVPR

Compound `COc1ccc2c(-n3c(=O)n(Cc4cccc([C@@]5(C)OC(=O)NC5=O)c4)c4ccccc43)noc2c1` gave an AUC at 240 h in data set [1] of 159 µM·h. Also, the outcome with Rattus norvegicus [2], with COS-1 and in the data set on Rattus norvegicus [9] was Active. Also, the results for the IC50 (in data set [3]; in [8]; against Cytochrome P450 2D6) were more than 50 µM, more than 50 µM and 91 µM, respectively. Also, the Activity is 87% in the data set on Mus musculus [4]; “Not Active” in data set [5]; “Toxic” in the data set with Rattus norvegicus [6]; “Non-toxic” in the data set on Mus musculus [7]; 77% in the data set on Mus musculus [12]. This compound yielded a clearance with Rattus norvegicus [10] of 0.33 L/h/kg. Moreover, the half-life in [11] was 4.2 h.
